{"data": "Assay results gathered from unrelated publications", "target": "Tyrosine-protein kinase CSK (CSK, Homo sapiens, UniProt P41240)", "note": "Each line is one published result; the experiments were not run side by side."}
{"SMILES": "CC(C)(C)C(=O)c1sc(NC2CCCCC2)nc1N", "effect on": "enzyme activity", "action": "inhibitor", "concentration": "10 µM", "measurement": "remaining activity", "result": "98%"}
{"SMILES": "COc1cc2ncnc(Nc3ccc(Oc4ccccc4)c(C)c3C)c2cc1OC", "effect on": "enzyme activity", "action": "inhibitor", "concentration": "1 µM", "measurement": "inhibition", "result": "49%"}
{"SMILES": "O=C1Nc2ccc(Cl)cc2C1=Cc1cc(Cl)c(O)c(Cl)c1", "effect on": "enzyme activity", "action": "inhibitor", "concentration": "0.5 µM", "measurement": "remaining activity", "result": "85%"}
{"SMILES": "CCCOc1ccc([C@@H]2[C@@H](C(=O)O)[C@H](c3ccc4c(c3)OCO4)CN2CC(=O)Nc2c(CC)cccc2CC)cc1", "effect on": "cell-free assay", "technique": "competition with immobilised ligand", "concentration": "1 µM", "measurement": "remaining binding", "result": "91%"}
{"SMILES": "Cc1cc(NC(=O)c2cccc3cc(-c4cccc5[nH]nc(N)c45)ccc23)ccc1F", "effect on": "enzyme activity", "action": "inhibitor", "concentration": "0.1 µM", "measurement": "activity vs control", "result": "97%"}
{"SMILES": "COc1ccc2cc(OCC3(C(=O)O)CN(C(=O)c4ccc(F)cc4)C3)ccc2c1", "effect on": "cell-free assay", "technique": "competition with immobilised ligand", "concentration": "1 µM", "measurement": "remaining binding", "result": "100%"}
{"SMILES": "CCN(CC)CCNC(=O)c1c(C)[nH]c(/C=C2\\C(=O)Nc3ccc(F)cc32)c1C", "effect on": "enzyme activity", "action": "inhibitor", "concentration": "10 µM", "measurement": "inhibition", "result": "10%"}
{"SMILES": "O=C(CSc1nc2nccnc2c(=O)n1CCc1ccccc1)Nc1nccs1", "effect on": "enzyme activity", "action": "inhibitor", "concentration": "10 µM", "measurement": "inhibition", "result": "6%"}
{"SMILES": "CNC(=O)c1cc(Oc2ccc(NC(=O)Nc3ccc(Cl)c(C(F)(F)F)c3)cc2)ccn1", "effect on": "enzyme activity", "action": "inhibitor", "concentration": "10 µM", "measurement": "inhibition", "result": "22%"}
{"SMILES": "CC(C)(C)c1nc(-c2cccc(NS(=O)(=O)c3c(F)cccc3F)c2F)c(-c2ccnc(N)n2)s1", "effect on": "enzyme activity", "action": "inhibitor", "technique": "radiometric", "concentration": "1 µM", "measurement": "remaining activity", "result": "34%"}
{"SMILES": "CC(=O)N1CCC(c2ccc(C(=O)NC(=N)N)cc2C(F)(F)F)CC1", "effect on": "cell-free assay", "technique": "competition with immobilised ligand", "concentration": "1 µM", "measurement": "remaining binding", "result": "100%"}
{"SMILES": "O=C(Nc1cnn(-c2csc(C(=O)NC3COC3)c2)c1)Nc1c(F)cccc1Cl", "effect on": "enzyme activity", "action": "inhibitor", "concentration": "5 µM", "measurement": "remaining activity", "result": "97.5%"}
{"SMILES": "Cc1ccc(NC(=O)c2ccc(C)c(C(F)(F)F)c2)cc1C#Cc1nn(C2CCC(O)CC2)c2ncnc(N)c12 (centres unmarked)", "effect on": "cell-free assay", "action": "inhibitor", "concentration": "10 µM", "measurement": "remaining signal", "result": "-1%"}
{"SMILES": "Cc1c[nH]c2nccc(Oc3c(F)cc(Nc4cc(Cl)nc(N)n4)cc3F)c12", "effect on": "cell-free assay", "technique": "competition with immobilised ligand", "concentration": "0.1 µM", "measurement": "remaining binding", "result": "87%"}
{"SMILES": "CCN1CCN(Cc2ccc(NC(=O)c3ccc(C)c(Oc4ccnc5[nH]ccc45)c3)cc2C(F)(F)F)CC1", "effect on": "target engagement in cells", "action": "inhibitor", "technique": "chemoproteomics", "cells": "A-375", "concentration": "0.5 µM", "measurement": "inhibition", "result": "-14.9%"}
{"SMILES": "Cn1c(=O)n(-c2ccc(C(C)(C)C#N)cc2)c2c3cc(-c4cnc5ccccc5c4)ccc3ncc21", "effect on": "enzyme activity", "action": "inhibitor", "concentration": "10 µM", "measurement": "remaining activity", "result": "100%"}
{"SMILES": "C#Cc1cccc(Nc2ncnc3cc(OCCOC)c(OCCOC)cc23)c1", "effect on": "cell-free assay", "action": "inhibitor", "concentration": "0.5 µM", "measurement": "remaining signal", "result": "100%"}
{"SMILES": "COc1cc(Nc2cnc(C#N)c(O[C@H](C)CN(C)C)n2)ncc1-c1cnn(C)c1", "effect on": "enzyme activity", "action": "inhibitor", "technique": "radiometric", "concentration": "10 µM", "measurement": "remaining activity", "result": "94%"}
{"SMILES": "COc1cc(-c2cn(C3CCc4ccccc4N(CC(F)(F)F)C3=O)nn2)ccc1-n1ccc(C)n1 (centres unmarked)", "effect on": "cell-free assay", "technique": "competition with immobilised ligand", "concentration": "1 µM", "measurement": "remaining binding", "result": "100%"}
{"SMILES": "Oc1cccc(-c2nc(N3CCOCC3)c3oc4ncccc4c3n2)c1", "effect on": "enzyme activity", "action": "inhibitor", "concentration": "10 µM", "measurement": "remaining activity", "result": "101%"}
{"SMILES": "CNC(=O)Nc1ccc2c(c1)[C@@]1(CC2)OC(=O)N(CC(=O)N(Cc2ccc(F)cc2)[C@@H](C)C(F)(F)F)C1=O", "effect on": "cell-free assay", "technique": "competition with immobilised ligand", "concentration": "1 µM", "measurement": "remaining binding", "result": "100%"}
{"SMILES": "Nc1nc(Nc2ccccc2)sc1C(=O)c1c(F)cccc1F", "effect on": "enzyme activity", "action": "inhibitor", "concentration": "10 µM", "measurement": "remaining activity", "result": "90%"}
{"SMILES": "c1nc2c(Nc3ccc4c(c3)OCCO4)nc(Nc3ccc4c(c3)OCCO4)nc2[nH]1", "effect on": "enzyme activity", "action": "inhibitor", "concentration": "10 µM", "measurement": "activity vs control", "result": "18%"}
{"SMILES": "Cc1ccc(Nc2nccc(N(C)c3ccc4c(C)n(C)nc4c3)n2)cc1S(N)(=O)=O", "effect on": "enzyme activity", "action": "inhibitor", "concentration": "10 µM", "measurement": "inhibition", "result": "24%"}
{"SMILES": "O=C1c2ccccc2-c2n[nH]c3cccc1c23", "effect on": "enzyme activity", "action": "inhibitor", "concentration": "0.5 µM", "measurement": "activity vs control", "result": "95.6%"}
{"SMILES": "Cc1cnc(NC2CCOCC2)nc1-n1cnc(C(=O)NC(CN)c2cc(F)cc(Cl)c2)c1 (centres unmarked)", "effect on": "enzyme activity", "action": "inhibitor", "technique": "radiometric", "concentration": "1 µM", "measurement": "remaining activity", "result": "110%"}
{"SMILES": "FC(F)(F)Oc1cccc(-c2cnc3ccc(-c4ccncc4)nn23)c1", "effect on": "enzyme activity", "action": "inhibitor", "technique": "radiometric", "concentration": "1 µM", "measurement": "activity vs control", "result": "97%"}
{"SMILES": "COc1cc(/C=C/C(=O)CC(=O)/C=C/c2ccc(O)c(OC)c2)ccc1O", "effect on": "enzyme activity", "action": "inhibitor", "concentration": "1 µM", "measurement": "activity vs control", "result": "78%"}
{"SMILES": "Cc1nc(N2CC[C@@H](O)C2)ncc1-c1cc(C(F)(F)F)cc2[nH]ncc12", "effect on": "cell-free assay", "technique": "competition with immobilised ligand", "concentration": "1 µM", "measurement": "remaining binding", "result": "100%"}
{"SMILES": "Cc1ccc(C(=O)NCc2ccsc2)cc1C#Cc1cn(C(C)C)c2ncnc(N)c12", "effect on": "enzyme activity", "action": "inhibitor", "concentration": "1 µM", "measurement": "activity vs control", "result": "26%"}
{"SMILES": "CN(C)C(=O)Cn1cc(-c2nc([C@@](C)(c3ccc(-c4cnc(N)nc4)cc3)C3CC3)no2)cn1", "effect on": "cell-free assay", "technique": "competition with immobilised ligand", "concentration": "1 µM", "measurement": "remaining binding", "result": "100%"}
{"SMILES": "Cc1nc(Nc2ncc(C(=O)Nc3c(C)cccc3Cl)s2)cc(N2CCN(CCO)CC2)n1", "effect on": "enzyme activity", "action": "inhibitor", "concentration": "0.5 µM", "measurement": "activity vs control", "result": "7.11%"}
